In the first test the test system is Mus musculus. Briefly: Anticoagulant activity in ICR mouse plasma assessed as PT-prolongation at 100 mg/kg, po after 0.5 hrs relative to control. It is filed as functional. The gist of the method: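 Male ICR mice (20–35 g), fasted overnight, were given compound orally by gastric tube at 100 mg/kg as a suspension in 0.5% methylcellulose. At 0.5 h, blood was drawn from the abdominal vena cava into 3.8% citrate, and platelet-poor plasma was prepared by centrifugation. PT was measured and expressed as percent change versus vehicle or normal plasma, mean ± SEM, n = 3.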
With `COc1ccc(OC)c(S(=O)(=O)N2CCC(N(C/C=C/c3cccc(C(=N)N)c3)C(=O)CC(=O)O)CC2)c1`, the Activity is 104%.

With `CCOC(=O)CC(=O)N(C/C=C/c1cccc(/C(N)=N\O)c1)C1CCN(S(=O)(=O)c2cc(OC)ccc2OC)CC1`, the Activity is recorded as 187%.

For the compound `CCOC(=O)CS(=O)(=O)N(Cc1ccc2ccc(/C(N)=N\O)cc2c1)C1CCN(S(=O)(=O)c2cc(OC)ccc2OC)CC1`, the Activity turned out to be 101%.

With `CCOC(=O)CS(=O)(=O)N(C/C=C/c1cccc(/C(N)=N\O)c1)C1CCN(S(=O)(=O)c2cc(OC)ccc2OC)CC1`, the Activity is reported as 116%.

In the case of `CCOC(=O)CC(=O)N(Cc1ccc2ccc(/C(N)=N\O)cc2c1)C1CCN(S(=O)(=O)c2cc(OC)ccc2OC)CC1`, the Activity is given as 109%.

For `CC(=N)N1CC[C@H](Oc2ccc([C@H](Cc3ccc4ccc(C(=N)N)cc4c3)C(=O)O)cc2)C1` [DX-9065A], the Activity is 151%.

For the next test, the species on record is Homo sapiens. Nature of the test: Selectivity for human factor 10a over human thrombin.
As to `CS(=O)(=O)N(Cc1ccc2ccc(C(=N)N)cc2c1)C1CCN(C(=O)c2cccc(Cl)c2)CC1`, the Selectivity ratio was > 7000.

For `COc1ccc(OC)c(S(=O)(=O)N2CCC(N(C/C=C/c3cccc(C(=N)N)c3)C(=O)CC(=O)O)CC2)c1`, the Selectivity ratio is > 7000.

`CS(=O)(=O)N(Cc1ccc2ccc(C(=N)N)cc2c1)C1CCN(S(=O)(=O)c2c(Cl)cccc2Cl)CC1`: the Selectivity ratio was > 7000.

In the case of `CCOC(=O)CC(=O)N(C/C=C/c1cccc(/C(N)=N\O)c1)C1CCN(S(=O)(=O)c2cc(OC)ccc2OC)CC1`, the Selectivity ratio is > 7000.

On to `CS(=O)(=O)N(Cc1ccc2ccc(C(=N)N)cc2c1)C1CCN(C(=O)c2cccc(C#N)c2)CC1`, for which the Selectivity ratio was > 7000.

In the case of `CS(=O)(=O)N(Cc1ccc2ccc(C(=N)N)cc2c1)C1CCN(S(=O)(=O)c2cccc(Cl)c2Cl)CC1`, the Selectivity ratio is > 7000.

For the compound `CS(=O)(=O)N(Cc1ccc2ccc(C(=N)N)cc2c1)C1CCN(S(=O)(=O)c2ccc(Cl)c(Cl)c2)CC1`, the Selectivity ratio is > 7000.

`COc1ccc(OC)c(S(=O)(=O)N2CCC(N(C/C=C/c3cccc(C(=N)N)c3)S(=O)(=O)CC(=O)O)CC2)c1`: the Selectivity ratio is > 7000.

Regarding `CCOC(=O)CS(=O)(=O)N(C/C=C/c1cccc(/C(N)=N\O)c1)C1CCN(S(=O)(=O)c2cc(OC)ccc2OC)CC1`, the Selectivity ratio was > 7000.

For the compound `CS(=O)(=O)N(Cc1ccc2ccc(C(=N)N)cc2c1)C1CCN(Cc2cccc(C#N)c2)CC1`, the Selectivity ratio was > 7000.

As to `COc1ccc(C)cc1S(=O)(=O)N1CCC(N(Cc2ccc3ccc(C(=N)N)cc3c2)S(C)(=O)=O)CC1`, the Selectivity ratio is > 7000.

Take `COc1ccc(OC)c(S(=O)(=O)N2CCC(N(Cc3ccc4ccc(C(=N)N)cc4c3)C(=O)CC(=O)O)CC2)c1`: the Selectivity ratio was > 7000.

`Cc1ccccc1S(=O)(=O)N1CCC(N(Cc2ccc3ccc(C(=N)N)cc3c2)S(C)(=O)=O)CC1`: the Selectivity ratio was > 7000.

Consider `COc1ccc(OC)c(S(=O)(=O)N2CCC(N(Cc3ccc4ccc(C(=N)N)cc4c3)C(C)=O)CC2)c1`, for which the Selectivity ratio is > 7000.

Consider `CS(=O)(=O)N(Cc1ccc2ccc(C(=N)N)cc2c1)C1CCN(Cc2cccc(Cl)c2)CC1`, for which the Selectivity ratio was > 7000.

For the compound `CCOC(=O)CC(=O)N(Cc1ccc2ccc(/C(N)=N\O)cc2c1)C1CCN(S(=O)(=O)c2cc(OC)ccc2OC)CC1`, the Selectivity ratio is > 7000.

Another test is filed under the species Homo sapiens. Briefly: Selectivity for human factor 10a over human trypsin.
Consider `CS(=O)(=O)N(Cc1ccc2ccc(C(=N)N)cc2c1)C1CCN(C(=O)c2cccc(Cl)c2)CC1`, for which the Selectivity ratio was > 100.

Consider `COc1ccc(OC)c(S(=O)(=O)N2CCC(N(C/C=C/c3cccc(C(=N)N)c3)C(=O)CC(=O)O)CC2)c1`, for which the Selectivity ratio was > 100.

For `CS(=O)(=O)N(Cc1ccc2ccc(C(=N)N)cc2c1)C1CCN(S(=O)(=O)c2c(Cl)cccc2Cl)CC1`, the Selectivity ratio was > 100.

For the compound `CCOC(=O)CC(=O)N(C/C=C/c1cccc(/C(N)=N\O)c1)C1CCN(S(=O)(=O)c2cc(OC)ccc2OC)CC1`, the Selectivity ratio was > 100.

With `CS(=O)(=O)N(Cc1ccc2ccc(C(=N)N)cc2c1)C1CCN(C(=O)c2cccc(C#N)c2)CC1`, the Selectivity ratio was > 100.

As to `CS(=O)(=O)N(Cc1ccc2ccc(C(=N)N)cc2c1)C1CCN(S(=O)(=O)c2cccc(Cl)c2Cl)CC1`, the Selectivity ratio was > 100.

`CS(=O)(=O)N(Cc1ccc2ccc(C(=N)N)cc2c1)C1CCN(S(=O)(=O)c2ccc(Cl)c(Cl)c2)CC1`: the Selectivity ratio was > 100.

For the compound `COc1ccc(OC)c(S(=O)(=O)N2CCC(N(C/C=C/c3cccc(C(=N)N)c3)S(=O)(=O)CC(=O)O)CC2)c1`, the Selectivity ratio is > 100.

Consider `CCOC(=O)CS(=O)(=O)N(C/C=C/c1cccc(/C(N)=N\O)c1)C1CCN(S(=O)(=O)c2cc(OC)ccc2OC)CC1`, for which the Selectivity ratio was > 100.

Consider `CS(=O)(=O)N(Cc1ccc2ccc(C(=N)N)cc2c1)C1CCN(Cc2cccc(C#N)c2)CC1`, for which the Selectivity ratio was > 100.

For the compound `COc1ccc(C)cc1S(=O)(=O)N1CCC(N(Cc2ccc3ccc(C(=N)N)cc3c2)S(C)(=O)=O)CC1`, the Selectivity ratio is > 100.

Regarding `COc1ccc(OC)c(S(=O)(=O)N2CCC(N(Cc3ccc4ccc(C(=N)N)cc4c3)C(=O)CC(=O)O)CC2)c1`, the Selectivity ratio was > 100.

As to `Cc1ccccc1S(=O)(=O)N1CCC(N(Cc2ccc3ccc(C(=N)N)cc3c2)S(C)(=O)=O)CC1`, the Selectivity ratio is > 100.

For `COc1ccc(OC)c(S(=O)(=O)N2CCC(N(Cc3ccc4ccc(C(=N)N)cc4c3)C(C)=O)CC2)c1`, the Selectivity ratio was > 100.

Regarding `CS(=O)(=O)N(Cc1ccc2ccc(C(=N)N)cc2c1)C1CCN(Cc2cccc(Cl)c2)CC1`, the Selectivity ratio was > 100.

For the compound `CCOC(=O)CC(=O)N(Cc1ccc2ccc(/C(N)=N\O)cc2c1)C1CCN(S(=O)(=O)c2cc(OC)ccc2OC)CC1`, the Selectivity ratio is > 100.

Another test relates to Plasma. Nature of the test: Anticoagulant activity in mouse plasma assessed as concentration required to double prothrombin time. It is filed as functional. The gist of the method: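 Pooled citrated mouse plasma was incubated with diluted compound for 1 min at 37 °C. Brain thromboplastin PT reagent was then added to start clotting, and clot time was read on a coagulometer. The concentration doubling clotting time (CT₂) was estimated from each individual dose–response curve.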
Take `COc1ccc(OC)c(S(=O)(=O)N2CCC(N(C/C=C/c3cccc(C(=N)N)c3)C(=O)CC(=O)O)CC2)c1`: the Activity worked out at 1.4 µM.

Turning to `COc1ccc(OC)c(S(=O)(=O)N2CCC(N(C/C=C/c3cccc(C(=N)N)c3)S(=O)(=O)CC(=O)O)CC2)c1`, the Activity came out at 1.2 µM.

For the compound `COc1ccc(OC)c(S(=O)(=O)N2CCC(N(Cc3ccc4ccc(C(=N)N)cc4c3)C(=O)CC(=O)O)CC2)c1`, the Activity was 1.6 µM.

In the case of `CC(=N)N1CC[C@H](Oc2ccc([C@H](Cc3ccc4ccc(C(=N)N)cc4c3)C(=O)O)cc2)C1` [DX-9065A], the Activity amounted to 4.9 µM.

A further test has as its target Prothrombin (Homo sapiens, UniProt P00734). Nature of the test: Inhibition of human thrombin.
Usually IC50 stands for the concentration that inhibits the measured activity by half. Read a low IC50 as greater potency. As to `COc1ccc(OC)c(S(=O)(=O)N2CCC(N(C/C=C/c3cccc(C(=N)N)c3)C(=O)CC(=O)O)CC2)c1`, the half-maximal inhibitory concentration (IC50) is > 100000 nM.

In the case of `COc1ccc(OC)c(S(=O)(=O)N2CCC(N(C/C=C/c3cccc(C(=N)N)c3)S(=O)(=O)CC(=O)O)CC2)c1`, the IC50 is > 100000 nM.

Consider `COc1ccc(OC)c(S(=O)(=O)N2CCC(N(Cc3ccc4ccc(C(=N)N)cc4c3)C(=O)CC(=O)O)CC2)c1`, for which the IC50 is > 100000 nM.

Consider `COc1ccc(OC)c(S(=O)(=O)N2CCC(N(Cc3ccc4ccc(C(=N)N)cc4c3)C(C)=O)CC2)c1`, for which the concentration for half-maximal inhibition (IC50) is > 100000 nM.

The target in the next test is Coagulation factor X (Homo sapiens, UniProt P00742). Briefly: Inhibition of human factor 10a.
Coagulation factor X, sequence (P00742 41-179 limits assumed): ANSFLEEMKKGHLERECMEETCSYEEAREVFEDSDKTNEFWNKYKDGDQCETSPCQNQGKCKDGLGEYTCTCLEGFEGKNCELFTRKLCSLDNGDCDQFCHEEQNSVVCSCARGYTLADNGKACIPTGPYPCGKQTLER
Coagulation factor X, sequence (P00742 235-488 limits assumed): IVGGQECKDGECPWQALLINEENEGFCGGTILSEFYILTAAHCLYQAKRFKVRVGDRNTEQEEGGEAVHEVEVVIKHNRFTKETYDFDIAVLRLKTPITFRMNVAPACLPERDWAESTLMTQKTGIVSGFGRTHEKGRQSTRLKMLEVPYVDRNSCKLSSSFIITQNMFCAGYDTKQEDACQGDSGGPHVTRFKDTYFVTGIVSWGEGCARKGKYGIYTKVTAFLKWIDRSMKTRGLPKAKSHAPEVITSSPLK
For the compound `CS(=O)(=O)N(Cc1ccc2ccc(C(=N)N)cc2c1)C1CCN(C(=O)c2cccc(Cl)c2)CC1`, the IC50 is > 100000 nM.

`COc1ccc(OC)c(S(=O)(=O)N2CCC(N(C/C=C/c3cccc(C(=N)N)c3)C(=O)CC(=O)O)CC2)c1` had an IC50 of 13 nM.

Regarding `CS(=O)(=O)N(Cc1ccc2ccc(C(=N)N)cc2c1)C1CCN(S(=O)(=O)c2c(Cl)cccc2Cl)CC1`, the IC50 is > 100000 nM.

With `CS(=O)(=O)N(Cc1ccc2ccc(C(=N)N)cc2c1)C1CCN(C(=O)c2cccc(C#N)c2)CC1`, the IC50 was > 100000 nM.

In turn, `CS(=O)(=O)N(Cc1ccc2ccc(C(=N)N)cc2c1)C1CCN(S(=O)(=O)c2cccc(Cl)c2Cl)CC1` yielded an IC50 of 560 nM.

Regarding `CS(=O)(=O)N(Cc1ccc2ccc(C(=N)N)cc2c1)C1CCN(S(=O)(=O)c2ccc(Cl)c(Cl)c2)CC1`, the IC50 came to 190 nM.

`COc1ccc(OC)c(S(=O)(=O)N2CCC(N(C/C=C/c3cccc(C(=N)N)c3)S(=O)(=O)CC(=O)O)CC2)c1` came in with an IC50 of 10 nM.

Take `CS(=O)(=O)N(Cc1ccc2ccc(C(=N)N)cc2c1)C1CCN(Cc2cccc(C#N)c2)CC1`: 2300 nM corresponded to half-maximal inhibition (IC50).

`COc1ccc(C)cc1S(=O)(=O)N1CCC(N(Cc2ccc3ccc(C(=N)N)cc3c2)S(C)(=O)=O)CC1` yielded an IC50 of 58 nM.

Consider `COc1ccc(OC)c(S(=O)(=O)N2CCC(N(Cc3ccc4ccc(C(=N)N)cc4c3)C(=O)CC(=O)O)CC2)c1`, for which the IC50 worked out at 8.1 nM.

As for `Cc1ccccc1S(=O)(=O)N1CCC(N(Cc2ccc3ccc(C(=N)N)cc3c2)S(C)(=O)=O)CC1`, the IC50 amounted to 950 nM.

With `COc1ccc(OC)c(S(=O)(=O)N2CCC(N(Cc3ccc4ccc(C(=N)N)cc4c3)C(C)=O)CC2)c1`, inhibition was half-maximal at 12 nM (IC50).

`CS(=O)(=O)N(Cc1ccc2ccc(C(=N)N)cc2c1)C1CCN(Cc2cccc(Cl)c2)CC1` returned a half-inhibitory concentration (IC50) of 1700 nM.

The next test concerns the target Trypsin (Homo sapiens, UniProt P07477+P07478+P35030). Briefly: Inhibition of human trypsin. It is filed as protein assay.
On to `COc1ccc(OC)c(S(=O)(=O)N2CCC(N(C/C=C/c3cccc(C(=N)N)c3)C(=O)CC(=O)O)CC2)c1`, for which the half-inhibitory concentration (IC50) was found to be 6000 nM.

In turn, `COc1ccc(OC)c(S(=O)(=O)N2CCC(N(C/C=C/c3cccc(C(=N)N)c3)S(=O)(=O)CC(=O)O)CC2)c1` yielded an IC50 of 5300 nM.

Consider `COc1ccc(OC)c(S(=O)(=O)N2CCC(N(Cc3ccc4ccc(C(=N)N)cc4c3)C(=O)CC(=O)O)CC2)c1`, for which the IC50 was found to be 3700 nM.

On to `COc1ccc(OC)c(S(=O)(=O)N2CCC(N(Cc3ccc4ccc(C(=N)N)cc4c3)C(C)=O)CC2)c1`, for which the IC50 came to 2500 nM.

Regarding `CC(=N)N1CC[C@H](Oc2ccc([C@H](Cc3ccc4ccc(C(=N)N)cc4c3)C(=O)O)cc2)C1` [DX-9065A], the IC50 was found to be 3200 nM.

The subject of another test is Plasma. Nature of the test: Anticoagulant activity in human plasma assessed as concentration required to double prothrombin time. It is filed as functional.
Take `COc1ccc(OC)c(S(=O)(=O)N2CCC(N(C/C=C/c3cccc(C(=N)N)c3)C(=O)CC(=O)O)CC2)c1`: the Activity came to 0.55 µM.

For the compound `COc1ccc(OC)c(S(=O)(=O)N2CCC(N(C/C=C/c3cccc(C(=N)N)c3)S(=O)(=O)CC(=O)O)CC2)c1`, the Activity is 0.47 µM.

In the case of `COc1ccc(OC)c(S(=O)(=O)N2CCC(N(Cc3ccc4ccc(C(=N)N)cc4c3)C(=O)CC(=O)O)CC2)c1`, the Activity worked out at 0.56 µM.

In the case of `CC(=N)N1CC[C@H](Oc2ccc([C@H](Cc3ccc4ccc(C(=N)N)cc4c3)C(=O)O)cc2)C1` [DX-9065A], the Activity is 0.55 µM.

These data come from ChEMBL document CHEMBL1147967, “Prodrug-based design, synthesis, and biological evaluation of N-benzenesulfonylpiperidine derivatives as novel, orally active factor Xa inhibitors” (Bioorg Med Chem, 2007).
